Measured values: ChEMBL document CHEMBL4811254, “Beyond Basicity: Discovery of Nonbasic DENV-2 Protease Inhibitors with Potent Activity in Cell Culture” (J Med Chem, 2021)
Active and inactive are the calls of the source. The rule behind the calls is not given here.

Assays:
[1] = target: Genome polyprotein (dengue virus type 2) (UniProt P29990); test: Inhibition of NS2B-NS3 protease in DENV2proHeLa system assessed as inhibition of luciferase signal at 12.5 uM incubated for 24 hrs by luciferase reporter gene assay; assay type: cell-based; conditions: HeLa
How it was run: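 Stable DENV2proHeLa cells seeded at 2 × 10⁴/well and dosed immediately, then incubated 24 h at 37 °C. Cells lysed 15 min at room temperature. Luciferase read with coelenterazine (2.75 μM in PBS) injection, luminescence 5 s. Triplicates; percent inhibition calculated relative to untreated control; background from cell-free wells.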

[2] = Cytotoxicity against human HeLa cells assessed as reduction in cell viability incubated for 24 hrs by CellTiter-Blue assay; assay type: cell-based
How it was run: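 Viability by CellTiter-Blue in HeLa or Huh-7 cells exposed to compound dilutions. Plates run in parallel with the reporter assay (HeLa) or the virus titer assay (Huh-7).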

Trypsin (Homo sapiens) = Trypsin (Homo sapiens) (UniProt P07477+P07478+P35030); test: Inhibition of trypsin (unknown origin) using Boc-Val-Pro-Arg-AMC as substrate at 50 uM preincubated with enzyme for 15 mins followed by substrate addition and measured for 15 mins by fluorimetric assay; assay type: protein assay; conditions: time 30.0 min
[3] = target: Prothrombin (Homo sapiens) (UniProt P00734); test: Inhibition of thrombin in human plasma using Boc-Val-Pro-Arg-AMC as substrate at 25 uM preincubated with enzyme for 15 mins followed by substrate addition and measured for 15 mins by fluorimetric assay; assay type: cell-free; conditions: time 30.0 min
Genome polyprotein = Genome polyprotein (dengue virus type 2, UniProt P29990); test: Inhibition of NS2B-NS3 protease in DENV2proHeLa system assessed as inhibition of luciferase signal incubated for 24 hrs by luciferase reporter gene assay; assay type: cell-based, HeLa
How it was run: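 HeLa cells stably carrying the reporter system, 2 × 10⁴ per well, given inhibitor at seeding and held 24 h at 37 °C. Cells lysed 15 min at room temperature. Luciferase read for 5 s after injecting coelenterazine (2.75 μM in PBS). Triplicate wells per concentration; percent inhibition taken against untreated cells. EC50/EC90 from 4-parameter dose-response fit, background from cell-free wells subtracted.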

SMILES	inhibition [1]	CC50 at 24 h [2]	inhibition (Trypsin (Homo sapiens))	inhibition [3]	EC50 (Genome polyprotein)
CCCCCC(=O)N[C@H](C(=O)Nc1ccc(S(N)(=O)=O)cc1)c1ccc(OCc2ccccc2)cc1	< 10%	> 50 µM	inactive	inactive	
Cc1ccc(C)c(OCCCC(C)(C)C(=O)N[C@H](C(=O)Nc2cccc(C(N)=O)c2)c2ccc(OCc3ccccc3)cc2)c1	82%	> 25 µM	inactive	inactive	1.7 µM
CCCCCC(=O)N[C@H](C(=O)N1CCCCC1)c1ccc(OCc2ccccc2)cc1	58%	29 µM	inactive	inactive	13 µM
CCCCCC(=O)N[C@H](C(=O)NCc1ccc(C(N)=O)cc1)c1ccc(C(F)(F)F)cc1	31%	> 50 µM	inactive	inactive	
CCCCCC(=O)N[C@H](C(=O)NCc1ccc(C(N)=O)cc1)c1ccc(O)cc1	< 10%	> 100 µM	inactive	inactive	
CCCCCC(=O)N[C@H](C(=O)NCc1cccc(OC)c1)c1ccc(OCc2ccccc2)cc1	< 10%	> 50 µM	inactive	inactive	
COc1cccc(COc2ccc([C@H](NC(=O)c3ccc(Oc4ccccc4)cc3)C(=O)Nc3cccc(C(N)=O)c3)cc2)c1	73%	> 100 µM	inactive	inactive	2.1 µM
NC(=O)c1ccc(CNC(=O)[C@@H](NC(=O)c2cccs2)c2ccc(OCc3ccccc3)cc2)cc1	72%	> 50 µM	inactive	inactive	8.4 µM
CCCCCC(=O)N[C@H](C(=O)NCc1ccc(OC)cc1)c1ccc(OCc2ccccc2)cc1	35%	> 50 µM	inactive	inactive	28 µM
CCCCCC(=O)N[C@H](C(=O)Nc1ccc(OC)cc1)c1ccc(OCc2ccccc2)cc1	10%	> 25 µM	inactive	inactive	
CCCCCC(=O)N[C@H](C(=O)NCc1ccc(C(=O)NO)cc1)c1ccc(OCc2ccccc2)cc1	40%	> 50 µM	inactive	inactive	
CCCCCC(=O)N[C@@H](C(=O)NCc1ccc(C(N)=O)cc1)c1ccc(OCc2ccccc2)cc1	35%	> 50 µM	inactive	inactive	
CCCCCC(=O)N[C@H](C(=O)NCc1ccc(Cl)cc1)c1ccc(OCc2ccccc2)cc1	14%	> 50 µM	inactive	inactive	
CCCCCC(=O)N[C@H](C(=O)NCc1ccc(NC(N)=O)cc1)c1ccc(OCc2ccccc2)cc1			inactive	inactive	
Cc1ccc(C(=O)c2cc(O)c(O)c([N+](=O)[O-])c2)cc1 [TOLCAPONE]	59%	> 25 µM			7.1 µM
NCCCCCC(=O)N[C@H](C(=O)NCc1ccc(C(N)=O)cc1)c1ccc(OCc2ccccc2)cc1	14%	> 50 µM	inactive	inactive	
NC(=O)c1ccc(CNC(=O)[C@@H](NCc2ccccc2)c2ccc(OCc3ccccc3)cc2)cc1	36%	> 50 µM	inactive	inactive	

SMILES	inhibition [1]	CC50 at 24 h [2]	inhibition (Trypsin (Homo sapiens))	inhibition [3]	EC50 (Genome polyprotein)
COCCOCC(=O)N[C@H](C(=O)NCc1ccc(C(N)=O)cc1)c1ccc(OCc2ccccc2)cc1	27%	> 50 µM	inactive	inactive	
CCCC(O)C(=O)N[C@H](C(=O)NCc1ccc(C(N)=O)cc1)c1ccc(OCc2ccccc2)cc1 (some centres not stated)	< 10%	> 50 µM	inactive	inactive	
NC(=O)c1cccc(NC(=O)[C@@H](NC(=O)C2CCN(c3ccccc3)CC2)c2ccc(OCc3ccccc3)cc2)c1	46%	> 50 µM	inactive	inactive	
NC(=O)c1ccc(CNC(=O)[C@@H](NC(=O)C2CCC2)c2ccc(OCc3ccccc3)cc2)cc1	45%	> 50 µM	inactive	inactive	
CCCCCC(=O)N[C@H](C(=O)N1CCC(C(N)=O)CC1)c1ccc(OCc2ccccc2)cc1	28%	> 50 µM	inactive	inactive	
CCCCCC(=O)N[C@@H](Cc1ccccc1)C(=O)NCc1ccc(C(N)=O)cc1	< 10%	> 50 µM	inactive	inactive	
NC(=O)c1ccc(CNC(=O)[C@@H](N)c2ccc(OCc3ccccc3)cc2)cc1	33%	> 50 µM	inactive	inactive	
CCCCCC(=O)N[C@H](C(=O)NCCc1ccccc1)c1ccc(OCc2ccccc2)cc1		< 12.5 µM	inactive	inactive	
CCCCCC(=O)N[C@H](C(=O)NCc1ccc(C(N)=O)cc1)c1ccccc1	15%	> 50 µM	inactive	inactive	
CC(C)CCOc1ccc(C(=O)N[C@H](C(=O)Nc2cccc(C(N)=O)c2)c2ccc(OCc3ccccc3)cc2)cc1	49%	> 50 µM	inactive	inactive	
CCCCCC(=O)N[C@H](C(=O)NCC1CCC(C(N)=O)CC1)c1ccc(OCc2ccccc2)cc1 (some centres not stated)	29%	> 50 µM	inactive	inactive	
CCCCCC(=O)N[C@H](C(=O)Nc1ccccc1C(N)=O)c1ccc(OCc2ccccc2)cc1	13%	> 50 µM	inactive	inactive	
NC(=O)c1ccc(CNC(=O)[C@@H](NC(=O)/C=C/c2ccccc2)c2ccc(OCc3ccccc3)cc2)cc1	34%	> 50 µM	inactive	inactive	
CCCCCC(=O)N[C@@H](C(=O)NCc1ccc(C(N)=O)cc1)c1ccc(OCc2ccc(C(F)(F)F)cc2)cc1	42%	> 50 µM	inactive	inactive	
CCCCCC(=O)N[C@H](C(=O)Nc1ccc(CC(N)=O)cc1)c1ccc(OCc2ccccc2)cc1	47%	> 50 µM	inactive	inactive	
CCCCCC(=O)N[C@H](C(=O)NCc1ccccc1)c1ccc(OCc2ccccc2)cc1	< 10%	> 50 µM	inactive	inactive	
CCCCCC(=O)N[C@H](C(=O)NCc1ccc(C(=O)O)cc1)c1ccc(OCc2ccccc2)cc1	14%	> 50 µM	inactive	inactive	
